Bioassay records (PubChem BioAssay)
An excerpt weighted towards active compounds, which were near 2.9% of everything screened.
APOBEC3A inh = blocks human APOBEC3A ssDNA deamination | AID 493011 | P31941 | 330,000 tested, 0.41% active | inhibition, % at 20 µM | recombinant A3A, FAM/TAMRA ssDNA deamination fluorescence;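 active = at least 40% inhibition at 20 µM here, with at most 30% in a related deaminase screen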
Target sequence (P31941 whole entry, looked up): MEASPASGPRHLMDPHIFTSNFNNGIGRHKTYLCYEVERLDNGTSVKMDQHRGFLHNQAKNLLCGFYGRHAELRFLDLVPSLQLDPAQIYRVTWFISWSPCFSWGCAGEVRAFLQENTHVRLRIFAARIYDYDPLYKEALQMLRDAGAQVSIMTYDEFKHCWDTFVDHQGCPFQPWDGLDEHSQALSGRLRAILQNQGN
A3G deaminase = blocks human APOBEC3G single-stranded DNA deamination | AID 493012 | recombinant A3G, ssDNA deamination FAM/TAMRA fluorescence | inhibition, % at 20 µM | 330,000 tested, 0.28% active;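 active = inhibition of at least 40% at 20 µM, with no more than 30% in the related APOBEC3A deaminase screen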
HCV core dimer = blocks dimerization of HCV core protein; TR-FRET GST/Flag-core106 dimerization, 1536-well; 300,000 tested, 0.33% active; inhibition, % at 5 µM;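 active = inhibition above the mean of all tested compounds plus 3 SD, set per screening campaign, cut at about 45% in these data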
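Assay system: GST-tagged and Flag-tagged HCV core protein residues 1-106 / Times: compound-protein-antibody incubation 4 h at 22.5 °C / Signal: time-resolved FRET, ex 340 nm, em 617 and 671 nm / Evaluation: % inhibition based on acceptor/donor emission ratio / Benchmarks: wells lacking GST-core106 and wells with excess unlabelled core106 / Repeats: singlicate, one well per compound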
NS3 helicase inh = inhibitors of Hepatitis C virus NS3 helicase. NS3 helicase DNA unwinding, Cy5 molecular beacon fluorescence. inhibition, % at 10.9 µM. 290,000 tested, 0.56% active;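 active = inhibition above the mean of all tested compounds plus 3 SD, set per campaign, cut at about 35% in these data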
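Assay system: hepatitis C virus NS3 helicase domain fragment enzyme. Also added: annealed dual-labelled DNA beacon duplex, ATP-started. Timing: 1 h reaction at 25 °C, ATP-initiated. Technique: Cy5 fluorescence at 0 and 60 min, beacon hairpin quenching. Evaluation: % inhibition of unwinding. Replication: one well per compound.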
ABHD5-PLIN5 inh = ABHD5-PLIN5 protein interaction inhibition; Q00G26+Q8WTS1; Split G. princeps luciferase complementation, luminescence, 4 h; inhibition, % at 4 µM; 360,000 tested, 0.78% active; AID 602281;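 active = inhibition above the mean inhibition across every tested compound plus 3 SD, cut at about 22% in these data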
PRMT1 FP inh = inhibitors of human PRMT1; 370,000 tested, 1.3% active; inhibition, % at 2.79 µM; recombinant PRMT1, activity-based probe fluorescence polarization;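 active = inhibition above about 21% made by adding two undisclosed values, limit read from the data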
NS3 hel confirm = HCV NS3 helicase inhibition, confirmation assay; shares compounds with NS3 helicase inh; NS3 helicase DNA unwinding, Cy5 molecular beacon fluorescence; inhibition, % at 10.9 µM; 1,600 tested, 31% active; AID 1943;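 active = inhibition above the mean of all tested compounds plus 3 SD, cutoff set per campaign, cut at about 36% in these data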
FID counter trip = counter-screen for HCV NS3 helicase inhibitors: DNA intercalator displacement | shares compounds with NS3 helicase inh | DNA fluorescent intercalator displacement, fluorescence | 1,600 tested, 4% active | inhibition, % at 7.9 µM; in the data active = inhibition above about 37%;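 also: higher means more displacement of ethidium bromide from the DNA hairpin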
A3A conf = APOBEC3A (human) deaminase inhibition, confirmed; AID 493151; inhibition, % at 20 µM; recombinant A3A, ssDNA deaminase UDG fluorescence assay; 1,400 tested, 63% active; shares compounds with APOBEC3A inh;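 active = inhibition reaching a set limit, 80% of the first screen's cutoff, at 20 µM in any replicate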
UDG A3A counter = counter-screen for APOBEC3A inhibitors: UDG | AID 504714 | UDG counterscreen, FAM/TAMRA uracil oligo fluorescence | inhibition, % at 20 µM | 1,000 tested, under 10 active | shares compounds with APOBEC3A inh; call rule not given here
ABHD5 PLIN5 conf = ABHD5-PLIN5 interaction inhibition, confirmed. shares compounds with ABHD5-PLIN5 inh. biochemical ABHD5-PLIN5 interaction, luminescence. inhibition, % at 4 µM. 2,200 tested, 67% active; in the data active = inhibition above about 23%
HNF4 split-luc = active in HNF4 split-luciferase counter-screen for ABHD5-PLIN5 inhibitors; shares compounds with ABHD5-PLIN5 inh; HNF4 dimerization, luminescence, biochemical; inhibition, % at 4 µM; 2,200 tested, 77% active; AID 651674;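 active = mean inhibition across replicate wells exceeding the computed hit threshold, cut at about 13% in these data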;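 also: light from luciferase halves that rejoin when HNF4 fusion proteins dimerize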
Target sequence (P41235 whole entry, looked up, the tested form may be a part): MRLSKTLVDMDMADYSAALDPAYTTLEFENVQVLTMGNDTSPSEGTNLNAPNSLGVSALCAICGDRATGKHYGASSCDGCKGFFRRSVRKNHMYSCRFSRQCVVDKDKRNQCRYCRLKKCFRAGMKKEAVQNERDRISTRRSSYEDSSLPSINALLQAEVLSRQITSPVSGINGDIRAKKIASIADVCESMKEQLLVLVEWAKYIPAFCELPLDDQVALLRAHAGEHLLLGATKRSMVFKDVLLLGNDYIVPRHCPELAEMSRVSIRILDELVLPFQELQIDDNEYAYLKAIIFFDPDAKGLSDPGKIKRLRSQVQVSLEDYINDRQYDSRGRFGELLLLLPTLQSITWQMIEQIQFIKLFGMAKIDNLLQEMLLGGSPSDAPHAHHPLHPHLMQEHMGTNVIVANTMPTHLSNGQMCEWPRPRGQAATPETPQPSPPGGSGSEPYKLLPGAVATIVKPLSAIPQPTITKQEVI
PRMT1 confirm = PRMT1 (human) inhibition, FP confirmation. shares compounds with PRMT1 FP inh. recombinant His-PRMT1, activity-based probe fluorescence polarization. inhibition, % at 2.79 µM. 3,300 tested, 42% active;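 active = mean inhibition across replicates above the hit cutoff derived for the earlier primary screen, cut at about 22% in these data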
Each line names hits and unclear results; the compound was inactive in the other large screens (follow-up assays come after a bar, where shown); ! = not active in a repeat.

C=CCN1C(=O)NC(=O)/C(=C/c2c(CCN(C)C(=O)c3ccccc3)cc3c(c2OC)OCO3)C1=O	NS3 helicase inh 54, ABHD5-PLIN5 inh 26 | NS3 hel confirm inactive | FID counter trip inactive | ABHD5 PLIN5 conf inactive | HNF4 split-luc 18
O=C(O)C1C(C(=O)O)C2(Cl)C(Cl)=C(Cl)C1(Cl)C2(Cl)Cl (stereo not drawn)	APOBEC3A inh 43 (no result: HCV core dimer, NS3 helicase inh) | A3A conf 15 | UDG A3A counter inactive
C=CC[N+]1(C)CC[C@]23c4c5ccc(O)c4O[C@H]2C(=O)CC[C@@]3(O)[C@H]1C5 (stereo partly drawn)	none (no result: NS3 helicase inh)
C[N+]1(C)C2CCC1CC(OC(=O)c1c[nH]c3ccccc13)C2 (stereo not drawn)	APOBEC3A inh 72 (no result: NS3 helicase inh) | A3A conf 84 | UDG A3A counter inactive
C[C@H]1CC[C@H]2NCCN[C@H]2C1	APOBEC3A inh 62 | A3A conf inactive | UDG A3A counter inactive
CNC(=O)OCc1n(C)cc[n+]1C	APOBEC3A inh 40 | A3A conf 82 | UDG A3A counter inactive
O=C1NC(=O)C(=Cc2ccc(-c3ccc(S(=O)(=O)N4CCOCC4)cc3)o2)C(=O)N1	NS3 helicase inh 42, ABHD5-PLIN5 inh 33 | NS3 hel confirm inactive | FID counter trip inactive | ABHD5 PLIN5 conf 91 | HNF4 split-luc 93
CCOC(=O)C(O)(c1ccc(N=c2ccccn2C)cc1)C(F)(F)F (stereo not drawn)	APOBEC3A inh 44 | A3A conf 32 | UDG A3A counter inactive
C[N+]12CCC(CC1)C(=C(c1ccccc1)c1ccccc1)C2	APOBEC3A inh 75 | A3A conf 71 | UDG A3A counter inactive
C[N+]1(C)C2CC[C@H]1CC(OC(=O)C(CO)c1ccccc1)C2 (stereo partly drawn)	none (no result: NS3 helicase inh)
Cc1ccc(N2C(=O)NC(=O)/C(=C\c3cc(C)n(-c4cc(C(=O)O)cc(C(=O)O)c4)c3C)C2=O)cc1	APOBEC3A inh 54 | A3A conf 28 | UDG A3A counter inactive
CCOC(=O)[C@]12Cc3cc(OC)ccc3[C@H]1N(C)C(=O)c1cc(OC)ccc12	none (no result: APOBEC3A inh, A3G deaminase, HCV core dimer, NS3 helicase inh)
C[N+]1(C)[C@@H]2CC[C@H]1CC(OC(=O)[C@@H](CO)c1ccccc1)C2 (stereo partly drawn)	APOBEC3A inh 67 | A3A conf 87
C=CCN1C(=O)/C(=C/c2ccc(Br)s2)C(=O)NC1=S	APOBEC3A inh 46, NS3 helicase inh 46 | NS3 hel confirm 68 | FID counter trip inactive | A3A conf inactive
CCOc1ccc(N=C2SCCCN2C)cc1	APOBEC3A inh 40 | A3A conf 66 | UDG A3A counter inactive
C[C@H](NC(=O)OCc1ccccc1)C(=O)NC(Cc1ccccc1)P(=O)(Oc1ccccc1)Oc1ccccc1 (stereo partly drawn)	none (no result: APOBEC3A inh, A3G deaminase, HCV core dimer, NS3 helicase inh, ABHD5-PLIN5 inh)
CCSc1nnc([C@@H](N)Cc2ccccc2)o1	none
Brc1ccc2[nH]cc(C=NN3CCCCCC3)c2c1	none (no result: APOBEC3A inh, A3G deaminase, HCV core dimer, NS3 helicase inh)
CC[N+]12CCC(CC1)C(=C(c1ccccc1)c1ccccc1)C2	none
O=c1cccc2n1CC1CC2CN(S(=O)(=O)c2ccccc2)C1 (stereo not drawn)	none
Cc1ccc(N2C(=O)NC(=O)/C(=C\c3ccoc3)C2=O)cc1	none
COc1ccc(CN2CCNCC2)c(OC)c1OC	APOBEC3A inh 57! | A3A conf 62 | UDG A3A counter inactive
CC[N+](C)(CC)CCCOC(=O)C(O)(c1ccccc1)C1CCCCC1 (stereo not drawn)	APOBEC3A inh 50 | A3A conf 81 | UDG A3A counter inactive
COc1cccc(-n2c(O)c(C=NCCN3CCOCC3)c(=O)[nH]c2=O)c1	none
C=CC1CN2CCC1CC2C(OC(C)=O)c1ccnc2ccc(OC)cc12 (stereo not drawn)	none
Cc1ccc(/C=C2\C(=O)NC(=S)N(c3cccc(F)c3)C2=O)o1	NS3 helicase inh 37, PRMT1 FP inh 29 | NS3 hel confirm 65 | FID counter trip inactive | PRMT1 confirm 57
Cc1ccc(N2C(=O)NC(=O)/C(=C\C=C\c3ccco3)C2=O)cc1	NS3 helicase inh 42, ABHD5-PLIN5 inh 25 | NS3 hel confirm 39 | FID counter trip inactive | ABHD5 PLIN5 conf 95 | HNF4 split-luc 73
CCOC(=O)C(O)(c1cn(C)c2ccccc12)C(F)(F)F (stereo not drawn)	none
CCCC[N+]12CCC(CC1)C(C(O)(c1ccccc1)c1ccccc1)C2 (stereo not drawn)	APOBEC3A inh 41 | A3A conf 64 | UDG A3A counter inactive
CNC(=O)OCCc1nccn1C	none
Cc1ccccc1-n1c(CNc2ccccc2)nc2ccccc2c1=O	none (no result: NS3 helicase inh)
COc1ccc(CCC(=O)N2C[C@H]3C[C@@H](C2)c2cccc(=O)n2C3)cc1	none
O=C1NC(=O)N(Cc2ccccc2)C(=O)/C1=C\C=C\c1ccco1	NS3 helicase inh 42, ABHD5-PLIN5 inh 28, PRMT1 FP inh 36 | NS3 hel confirm inactive | FID counter trip inactive | ABHD5 PLIN5 conf 97 | HNF4 split-luc 64 | PRMT1 confirm inactive
CCN1C(=O)NC(=O)/C(=C\c2cn(CC(=O)N3CCCCC3C)c3ccccc23)C1=O (stereo not drawn)	none (no result: PRMT1 FP inh)
O=C(CN1CCOCC1)c1ccc2cc[nH]c2c1	none
N=Cc1c(O)n(-c2ccccc2)c(=O)n(-c2ccccc2)c1=O	none
C[N+]1(C)CCc2cc3c(cc2[C@H]1[C@@H]1OC(=O)c2c1ccc1c2OCO1)OCO3	APOBEC3A inh 46! | A3A conf 80 | UDG A3A counter inactive
COC(=O)C1=C(c2c(C)noc2C)C[C@@H]2CC[C@H]1N2C(=O)NCC1CC1	none (no result: HCV core dimer, NS3 helicase inh)
